Tests used:
Assay type in all cases: functional
[1] = Inhibition of skin tumor promoter -induced mouse epidermal ornithine decarboxylase (ODC) activity on TPA-induced mouse epidermis at a dose of 170(nmol)
Outline: (§1)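 Female CD-1 mice, 7–9 weeks, shaved dorsal skin 1–2 days before, no hair regrowth. Retinoid applied topically in 0.2 mL acetone 1 h before single topical TPA (10.5 μg, 17 nmol, in 0.2 mL acetone). Killed 5 h after TPA. Five mice per group, skins pooled. Epidermal 30000g supernatant in 50 mM sodium phosphate, 0.1 mM pyridoxal phosphate, 0.1 mM EDTA.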

[2] = Inhibition of skin tumor promoter -induced mouse epidermal ornithine decarboxylase (ODC) activity on TPA-induced mouse epidermis at a dose of 17(nmol); outline: as §1
[3] = Inhibition of skin tumor promoter -induced mouse epidermal ornithine decarboxylase (ODC) activity on TPA-induced mouse epidermis at a dose of 1.7(nmol); outline: as §1

| SMILES | inhibition [1] [%] | inhibition [2] [%] | inhibition [3] [%] |
| --- | --- | --- | --- |
| CC1=C(/C=C/C(C)=C/C=C/C(C)=C/c2nn[nH]n2)C(C)(C)CCC1 | 2 | 13 | 3 |
| COCCOCCOC(=O)/C=C(C)/C=C/C=C(C)/C=C/C1=C(C)CCCC1(C)C | 97 | 92 | 70 |
| CC1=C(/C=C/C(C)=C/C=C/C(C)=C/C(=O)O)C(C)(C)CCC1 | – | – | 91 |
| CC(=O)Oc1cccc(/C=C/C=C(C)/C=C/C2=C(C)CCCC2(C)C)c1 | 92 | 46 | 3 |

The remaining lines, values ahead:

| inhibition [1] [%] | inhibition [2] [%] | inhibition [3] [%] | SMILES |
| --- | --- | --- | --- |
| 95 | 63 | 46 | CCOC(=O)/C=C(C)/C=C/C=C(C)/C=C/C1=CC2CCC1C2 (stereo unspecified) |
| 87 | 86 | 66 | CCC1=C(/C=C/C(C)=C/C=C/C(C)=C/C(=O)O)C(C)(C)CCC1 |
